# Measurements taken from PubChem BioAssay.
# A number with no mark means an inactive call.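 How the source made its calls, unless noted: active means viability increase at or above a cutoff of the median across tested compounds plus 3 SD (cut at about 8.5% in these data, passing the limit was not always enough); inconclusive means some gains above the cutoff, reason not given; inactive means the rest.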
# Assay: Restrictive medium S. cerevisiae growth inhibition, OD615, pilot screen of yeast lifespan reduction project, restrictive growth control (AID 706;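 active means growth inhibition above a set limit, 3 SD over mean compound inhibition, in both replicates, cut at about 43% in these data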;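 further: modified DeaD lifespan yeast strain shifted to restrictive glucose medium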)
# Conditions: OD615, 48 h, at 10 µM, stronger effect = higher value
# Outline: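 Material: modified S. cerevisiae; Medium: glucose-based CSMM-D restrictive medium; Compound dosing: one concentration, 10 µM final, 0.25% DMSO; Incubation: 48 h compound exposure at 30 °C; Measured by: OD615.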
row,SMILES,growth inhibition
1,Cc1cccc(N2C(=O)CC(N3CCN(c4cccc(C(F)(F)F)c4)CC3)C2=O)c1 (centres undefined),-8.65%
2,O=c1c2ccccc2nc2n1CCN2,-1.61%
3,CCOC(=O)C1=C(C)Nc2nnnn2C1c1ccc(OC)c(Br)c1 (centres undefined),2.52%
4,COc1ccc(-n2c(Cc3cccn3C)nnc2SCC(N)=O)cc1,5.57%
5,COc1ccccc1NC(=O)CSc1nnc(Cc2cccn2C)n1-c1ccc(F)cc1,10.8%
6,CC(=O)Nc1cccc(Oc2nc(C)cc(C)c2C#N)c1,-19.5%
7,COc1ccc(CNC(=O)c2ccc(CN3CCOCC3)cc2)cc1,-16.6%
8,Cc1cc(OCC(=O)NCCO)cc(C)c1Cl,0.385%
9,COc1ccc(C)cc1S(=O)(=O)N1CCN(S(=O)(=O)c2cc(C)ccc2OC)CC1,-26.2%
10,CCCCC(NS(=O)(=O)c1ccc(OC)cc1)C(=O)O (centres undefined),-7.24%
11,CCOc1ccc(Cn2nnc(C(=O)Nc3ccc(OC)cc3OC)c2N)cc1,-9.57%
12,Cc1cc(C)c(NC(=O)CSc2nc3c(c(=O)n2C)SC(C)C3)c(C)c1 (centres undefined),-17.5%
13,COc1ccccc1N1C(=O)CCC1(C#N)c1ccccc1 (centres undefined),0.615%
14,CCOc1ccc(N(CC(=O)NC2CCCC(C)C2C)S(=O)(=O)c2c(C)noc2C)cc1 (centres undefined),-14.4%
15,CCN1C(=O)c2ccccc2S(=O)(=O)c2ccc(C(=O)NCc3cccnc3)cc21,-4.21%
16,Cc1ccc(C(=O)CC2(O)C(=O)N(C)c3ccc(Br)cc32)c(C)c1 (centres undefined),9.8%
17,CCN1CCN(C(=O)c2cn(CC)c3ccc(S(=O)(=O)N(C)C)cc3c2=O)CC1,-18%
18,COc1ccc(OC)c(NC(=O)CSc2nnc(Cc3cccn3C)n2-c2ccc(F)cc2)c1,16.1%
19,CCOc1ccc(-c2nnc(SCC(=O)N3CCN(c4ccccc4)CC3)o2)cc1,2.85%
20,COCCCN(C)C1CCN(C(=O)Nc2ccc(F)cc2)CC1,3.39%
21,COc1cccc(C2CC(=O)Nc3c2c(=O)n(C)c(=O)n3C)c1OC (centres undefined),-1.43%
22,CCCC(=O)C1=C(N(C)c2ccccc2)CC(C)(C)C(C(=O)OC)C1=O (centres undefined),-2.86%
23,CC(=O)N1c2c(cc(Br)cc2S(=O)(=O)NCC2COc3ccccc3O2)CC1C (centres undefined),8.23%
24,CCCCNC(=O)Cn1c(=O)n(C)c2ccccc21,-4.06%

# Assay: viability gain of MRP-1-high H69AR cells under doxorubicin, pilot screen, MRP-1 activator project, CellTiter-Glo, duplicate (AID 807);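 further: compound pretreatment 18-22 h then 72 h combined with doxorubicin; 0% = doxorubicin alone and 100% = vehicle without doxorubicin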
# Conditions: H69AR viability with doxorubicin, CellTiter-Glo luminescence; at 10 µM; stronger effect = higher value
row,SMILES,viability increase
1,CCOC(=O)c1ccc(NS(=O)(=O)c2ccc3c(c2)oc(=O)n3C)cc1,1.82%
2,O=C(Nc1ccc2c(c1)OCCO2)NC1CCCCC1,-0.85%
3,O=C(CSc1nnnn1-c1ccccc1Cl)Nc1ccc2c(c1)OCCO2,1.44%
4,COc1ccc(-c2nc(CSCC(=O)NCc3ccc4c(c3)OCO4)c(C)o2)cc1OC,-3.57%
5,Cc1cnc(NC(=O)CSc2nnc(COc3c(C)cccc3C)o2)s1,-0.06%
6,Cc1cccc(C2CC(c3ccccc3)Nc3nc(N)nn32)c1 (centres undefined),-0.5%
7,CCc1ccccc1N1CC23C=CC(O2)C(C(=O)O)C3C1=O (centres undefined),1.1%
8,CCOC(=O)C1CCN(Cc2ccc(F)c(Br)c2)CC1,-2.69%
9,CCOc1ccccc1N1Cc2cc(C)c(C)cc2C1,-2.58%
10,CCN1CCN(C(CNC(=O)c2ccc3c(c2)OCO3)c2cccnc2)CC1 (centres undefined),0.44%
11,O=C(NCCSc1c[nH]c2ccccc12)c1ccco1,-6.06%
12,COCCNC(=O)CN(C)S(=O)(=O)c1ccc(Br)cc1,-2.09%
13,COc1cc(C(=O)Nc2cccc(-c3nncn3C)c2)cc(OC)c1OC,-1.76%
14,CN1CCN(Cc2nc3c(c(=O)n(C)c(=O)n3C)n2Cc2ccccc2Cl)CC1,-2.56%
15,O=C(OCCN=C1NS(=O)(=O)c2ccccc21)C1CC(=O)N(c2ccc(Cl)cc2)C1 (centres undefined),-0.51%
16,COc1cccc2cc(C(=O)OC3CCN(C)CC3)c(=O)oc12,-3.68%
17,Cc1cccc(N2C(=O)CC(N3CCN(c4cccc(C(F)(F)F)c4)CC3)C2=O)c1 (centres undefined),3.91%
18,O=c1c2ccccc2nc2n1CCN2,0.22%
19,CCOC(=O)C1=C(C)Nc2nnnn2C1c1ccc(OC)c(Br)c1 (centres undefined),-2.62%
20,COc1ccc(-n2c(Cc3cccn3C)nnc2SCC(N)=O)cc1,-2.07%

row,SMILES,viability increase
1,COc1ccccc1NC(=O)CSc1nnc(Cc2cccn2C)n1-c1ccc(F)cc1,-4.45%
2,CC(=O)Nc1cccc(Oc2nc(C)cc(C)c2C#N)c1,2.21%
3,COc1ccc(CNC(=O)c2ccc(CN3CCOCC3)cc2)cc1,-0.28%
4,Cc1cc(OCC(=O)NCCO)cc(C)c1Cl,-0.21%
5,COc1ccc(C)cc1S(=O)(=O)N1CCN(S(=O)(=O)c2cc(C)ccc2OC)CC1,-0.01%
6,CCCCC(NS(=O)(=O)c1ccc(OC)cc1)C(=O)O (centres undefined),0.29%
7,CCOc1ccc(Cn2nnc(C(=O)Nc3ccc(OC)cc3OC)c2N)cc1,-4.36%
8,Cc1cc(C)c(NC(=O)CSc2nc3c(c(=O)n2C)SC(C)C3)c(C)c1 (centres undefined),-0.13%
9,COc1ccccc1N1C(=O)CCC1(C#N)c1ccccc1 (centres undefined),-1.56%
10,CCOc1ccc(N(CC(=O)NC2CCCC(C)C2C)S(=O)(=O)c2c(C)noc2C)cc1 (centres undefined),-1.09%
11,CCN1C(=O)c2ccccc2S(=O)(=O)c2ccc(C(=O)NCc3cccnc3)cc21,-2.25%
12,Cc1ccc(C(=O)CC2(O)C(=O)N(C)c3ccc(Br)cc32)c(C)c1 (centres undefined),-4.61%
13,CCN1CCN(C(=O)c2cn(CC)c3ccc(S(=O)(=O)N(C)C)cc3c2=O)CC1,-2.35%
14,COc1ccc(OC)c(NC(=O)CSc2nnc(Cc3cccn3C)n2-c2ccc(F)cc2)c1,-5.9%
15,CCOc1ccc(-c2nnc(SCC(=O)N3CCN(c4ccccc4)CC3)o2)cc1,-0.66%
16,COCCCN(C)C1CCN(C(=O)Nc2ccc(F)cc2)CC1,0.68%
17,COc1cccc(C2CC(=O)Nc3c2c(=O)n(C)c(=O)n3C)c1OC (centres undefined),0.25%
18,CCCC(=O)C1=C(N(C)c2ccccc2)CC(C)(C)C(C(=O)OC)C1=O (centres undefined),-3.32%
19,CC(=O)N1c2c(cc(Br)cc2S(=O)(=O)NCC2COc3ccccc3O2)CC1C (centres undefined),0.21%
20,CCCCNC(=O)Cn1c(=O)n(C)c2ccccc21,-0.03%
